Laboratory results taken from ChEMBL document CHEMBL4007456, “Heterocyclyl Tetracyclines. 1. 7-Trifluoromethyl-8-Pyrrolidinyltetracyclines: Potent, Broad Spectrum Antibacterial Agents with Enhanced Activity against Pseudomonas aeruginosa” (2017).
In brackets after ≈: the same amount, converted by molar mass.

Each compound was assayed on Klebsiella pneumoniae (assay: Antibacterial activity against gram-negative Klebsiella pneumoniae KP457 harboring blacTX-M-15 extended spectrum beta-lactamase gene by CLSI method).
Type: functional
Method in brief: (§1)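 CLSI broth microdilution MIC in fresh cation-adjusted Mueller Hinton broth, supplemented with defibrinated horse blood where appropriate. Compounds serially diluted in sterile deionized water. Runs accepted when comparator antibiotics against ATCC quality-control strains fell within recommended ranges.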

Which MIC does the source give for `CCCN1CCC[C@H]1c1cc(O)c2c(c1C(F)(F)F)C[C@H]1C[C@H]3[C@H](N(C)C)C(O)=C(C(N)=O)C(=O)[C@@]3(O)C(O)=C1C2=O` here?
Its MIC is 16 µg/mL (≈ 27 µM).

Which MIC does the source give for `CN(C)[C@@H]1C(O)=C(C(N)=O)C(=O)[C@@]2(O)C(O)=C3C(=O)c4c(O)cc([C@@H]5CCCN5)cc4C[C@H]3C[C@@H]12` here?
The MIC was 0.5 µg/mL (≈ 1.03 µM).

These compounds were tested on Enterobacter cloacae (assay: Antibacterial activity against gram-negative Enterobacter cloacae EC1603 harboring tet(A) by CLSI method).
Type: functional
Method in brief: as §1

`CCCN1CCC[C@H]1c1cc(O)c2c(c1C(F)(F)F)C[C@H]1C[C@H]3[C@H](N(C)C)C(O)=C(C(N)=O)C(=O)[C@@]3(O)C(O)=C1C2=O` was tested. Which MIC did it give?
The MIC was 32 µg/mL (≈ 53.9 µM).

For `CN(C)[C@@H]1C(O)=C(C(N)=O)C(=O)[C@@]2(O)C(O)=C3C(=O)c4c(O)cc([C@@H]5CCCN5)cc4C[C@H]3C[C@@H]12`, which MIC is on record?
The MIC was 4 µg/mL (≈ 8.27 µM).

Each compound was assayed on Staphylococcus aureus (assay: Antibacterial activity against gram-positive Staphylococcus aureus SA158 harboring tet(K) by CLSI method).
Type: functional
Method in brief: as §1

How did the MIC turn out when `CCCN1CCC[C@H]1c1cc(O)c2c(c1C(F)(F)F)C[C@H]1C[C@H]3[C@H](N(C)C)C(O)=C(C(N)=O)C(=O)[C@@]3(O)C(O)=C1C2=O` was run?
Its MIC is 0.125 µg/mL (≈ 0.211 µM).

`CN(C)[C@@H]1C(O)=C(C(N)=O)C(=O)[C@@]2(O)C(O)=C3C(=O)c4c(O)cc([C@@H]5CCCN5)cc4C[C@H]3C[C@@H]12` was tested. Which MIC did it give?
Its MIC is 0.5 µg/mL (≈ 1.03 µM).

The compounds below were run on Burkholderia cenocepacia (assay: Antibacterial activity against gram-negative Burkholderia cenocepacia BC240 by CLSI method).
Type: functional
Method in brief: (§2)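 Defibrinated horse blood added where appropriate. Compounds serially diluted in sterile deionized water. Strains from ATCC unless otherwise noted. Runs accepted when comparator antibiotics fell within QC ranges for ATCC quality control strains.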

How did the MIC turn out when `CCCN1CCC[C@H]1c1cc(O)c2c(c1C(F)(F)F)C[C@H]1C[C@H]3[C@H](N(C)C)C(O)=C(C(N)=O)C(=O)[C@@]3(O)C(O)=C1C2=O` was run?
The MIC was 16 µg/mL (≈ 27 µM).

With `CN(C)[C@@H]1C(O)=C(C(N)=O)C(=O)[C@@]2(O)C(O)=C3C(=O)c4c(O)cc([C@@H]5CCCN5)cc4C[C@H]3C[C@@H]12` as the compound, how does the MIC read?
Its MIC is greater than 32 µg/mL.

These compounds were tested on Enterococcus faecalis (assay: Antibacterial activity against gram-positive Enterococcus faecalis EFs327 harboring tet(M) by CLSI method).
Type: functional
Method in brief: as §1

Which MIC does the source give for `CCCN1CCC[C@H]1c1cc(O)c2c(c1C(F)(F)F)C[C@H]1C[C@H]3[C@H](N(C)C)C(O)=C(C(N)=O)C(=O)[C@@]3(O)C(O)=C1C2=O` here?
The MIC was 1 µg/mL (≈ 1.68 µM).

With `CN(C)[C@@H]1C(O)=C(C(N)=O)C(=O)[C@@]2(O)C(O)=C3C(=O)c4c(O)cc([C@@H]5CCCN5)cc4C[C@H]3C[C@@H]12` as the compound, how does the MIC read?
The MIC was greater than 32 µg/mL.

These compounds were tested on Streptococcus pneumoniae (assay: Antibacterial activity against gram-positive Streptococcus pneumoniae SP160 harboring tet(M) by CLSI method).
Type: functional
Method in brief: as §1

For `CCCN1CCC[C@H]1c1cc(O)c2c(c1C(F)(F)F)C[C@H]1C[C@H]3[C@H](N(C)C)C(O)=C(C(N)=O)C(=O)[C@@]3(O)C(O)=C1C2=O`, which MIC is on record?
The MIC was no more than 0.0156 µg/mL.

How did the MIC turn out when `CN(C)[C@@H]1C(O)=C(C(N)=O)C(=O)[C@@]2(O)C(O)=C3C(=O)c4c(O)cc([C@@H]5CCCN5)cc4C[C@H]3C[C@@H]12` was run?
Its MIC is 8 µg/mL (≈ 16.5 µM).

The compounds below were run on Escherichia coli (assay: Antibacterial activity against gram-negative Escherichia coli EC107 by CLSI method).
Type: functional
Method in brief: as §2, with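 “Broth microdilution MIC per CLSI in cation-adjusted Mueller Hinton broth, prepared fresh and held at 4 °C. Defibrinated” for “Defibrinated”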

For `CCCN1CCC[C@H]1c1cc(O)c2c(c1C(F)(F)F)C[C@H]1C[C@H]3[C@H](N(C)C)C(O)=C(C(N)=O)C(=O)[C@@]3(O)C(O)=C1C2=O`, which MIC is on record?
The MIC was 1 µg/mL (≈ 1.68 µM).

With `CN(C)[C@@H]1C(O)=C(C(N)=O)C(=O)[C@@]2(O)C(O)=C3C(=O)c4c(O)cc([C@@H]5CCCN5)cc4C[C@H]3C[C@@H]12` as the compound, how does the MIC read?
Its MIC is 0.25 µg/mL (≈ 0.517 µM).

Each compound was assayed on Staphylococcus aureus (assay: Antibacterial activity against gram-positive Staphylococcus aureus SA101 by CLSI method).
Type: functional
Method in brief: as §2, with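 “Broth microdilution MIC per CLSI in cation-adjusted Mueller Hinton broth, prepared fresh and held at 4 °C. Defibrinated” for “Defibrinated”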

Which MIC does the source give for `CCCN1CCC[C@H]1c1cc(O)c2c(c1C(F)(F)F)C[C@H]1C[C@H]3[C@H](N(C)C)C(O)=C(C(N)=O)C(=O)[C@@]3(O)C(O)=C1C2=O` here?
Its MIC is 0.25 µg/mL (≈ 0.421 µM).

For `CN(C)[C@@H]1C(O)=C(C(N)=O)C(=O)[C@@]2(O)C(O)=C3C(=O)c4c(O)cc([C@@H]5CCCN5)cc4C[C@H]3C[C@@H]12`, which MIC is on record?
Its MIC is 4 µg/mL (≈ 8.27 µM).

Each compound was assayed on Staphylococcus aureus (assay: Antibacterial activity against gram-positive Staphylococcus aureus SA161 harboring tet(M) by CLSI method).
Type: functional
Method in brief: as §1

`CCCN1CCC[C@H]1c1cc(O)c2c(c1C(F)(F)F)C[C@H]1C[C@H]3[C@H](N(C)C)C(O)=C(C(N)=O)C(=O)[C@@]3(O)C(O)=C1C2=O` was tested. Which MIC did it give?
The MIC was 1 µg/mL (≈ 1.68 µM).

With `CN(C)[C@@H]1C(O)=C(C(N)=O)C(=O)[C@@]2(O)C(O)=C3C(=O)c4c(O)cc([C@@H]5CCCN5)cc4C[C@H]3C[C@@H]12` as the compound, how does the MIC read?
The MIC was greater than 32 µg/mL.

The compounds below were run on Stenotrophomonas maltophilia (assay: Antibacterial activity against gram-negative Stenotrophomonas maltophilia SM256 by CLSI method).
Type: functional
Method in brief: as §2, with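 “Broth microdilution MIC per CLSI in cation-adjusted Mueller Hinton broth, prepared fresh and held at 4 °C. Defibrinated” for “Defibrinated”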

How did the MIC turn out when `CCCN1CCC[C@H]1c1cc(O)c2c(c1C(F)(F)F)C[C@H]1C[C@H]3[C@H](N(C)C)C(O)=C(C(N)=O)C(=O)[C@@]3(O)C(O)=C1C2=O` was run?
Its MIC is 4 µg/mL (≈ 6.74 µM).

With `CN(C)[C@@H]1C(O)=C(C(N)=O)C(=O)[C@@]2(O)C(O)=C3C(=O)c4c(O)cc([C@@H]5CCCN5)cc4C[C@H]3C[C@@H]12` as the compound, how does the MIC read?
The MIC was 32 µg/mL (≈ 66.2 µM).

Each compound was assayed on Enterococcus faecium (assay: Antibacterial activity against gram-positive Enterococcus faecium EFm404 harboring tet(M) by CLSI method).
Type: functional
Method in brief: as §1

How did the MIC turn out when `CCCN1CCC[C@H]1c1cc(O)c2c(c1C(F)(F)F)C[C@H]1C[C@H]3[C@H](N(C)C)C(O)=C(C(N)=O)C(=O)[C@@]3(O)C(O)=C1C2=O` was run?
The MIC was 1 µg/mL (≈ 1.68 µM).

For `CN(C)[C@@H]1C(O)=C(C(N)=O)C(=O)[C@@]2(O)C(O)=C3C(=O)c4c(O)cc([C@@H]5CCCN5)cc4C[C@H]3C[C@@H]12`, which MIC is on record?
Its MIC is 16 µg/mL (≈ 33.1 µM).

Each compound was assayed on Escherichia coli (assay: Antibacterial activity against gram-negative Escherichia coli EC155 harboring tet(A) by CLSI method).
Type: functional
Method in brief: as §1

How did the MIC turn out when `CCCN1CCC[C@H]1c1cc(O)c2c(c1C(F)(F)F)C[C@H]1C[C@H]3[C@H](N(C)C)C(O)=C(C(N)=O)C(=O)[C@@]3(O)C(O)=C1C2=O` was run?
The MIC was 2 µg/mL (≈ 3.37 µM).

`CN(C)[C@@H]1C(O)=C(C(N)=O)C(=O)[C@@]2(O)C(O)=C3C(=O)c4c(O)cc([C@@H]5CCCN5)cc4C[C@H]3C[C@@H]12` was tested. Which MIC did it give?
The MIC was 4 µg/mL (≈ 8.27 µM).

Each compound was assayed on Acinetobacter baumannii (assay: Antibacterial activity against gram-negative Acinetobacter baumannii AB250 by CLSI method).
Type: functional
Method in brief: as §2, with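 “Broth microdilution MIC per CLSI in cation-adjusted Mueller Hinton broth, prepared fresh and held at 4 °C. Defibrinated” for “Defibrinated”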

`CCCN1CCC[C@H]1c1cc(O)c2c(c1C(F)(F)F)C[C@H]1C[C@H]3[C@H](N(C)C)C(O)=C(C(N)=O)C(=O)[C@@]3(O)C(O)=C1C2=O` was tested. Which MIC did it give?
The MIC was 4 µg/mL (≈ 6.74 µM).

For `CN(C)[C@@H]1C(O)=C(C(N)=O)C(=O)[C@@]2(O)C(O)=C3C(=O)c4c(O)cc([C@@H]5CCCN5)cc4C[C@H]3C[C@@H]12`, which MIC is on record?
The MIC was greater than 32 µg/mL.

What follows are compounds tested on Pseudomonas aeruginosa (assay: Antibacterial activity against gram-negative Pseudomonas aeruginosa PA555 by CLSI method).
Type: functional
Method in brief: as §2, with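 “Broth microdilution MIC per CLSI in cation-adjusted Mueller Hinton broth, prepared fresh and held at 4 °C. Defibrinated” for “Defibrinated”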

How did the MIC turn out when `CCCN1CCC[C@H]1c1cc(O)c2c(c1C(F)(F)F)C[C@H]1C[C@H]3[C@H](N(C)C)C(O)=C(C(N)=O)C(=O)[C@@]3(O)C(O)=C1C2=O` was run?
Its MIC is greater than 32 µg/mL.

`CN(C)[C@@H]1C(O)=C(C(N)=O)C(=O)[C@@]2(O)C(O)=C3C(=O)c4c(O)cc([C@@H]5CCCN5)cc4C[C@H]3C[C@@H]12` was tested. Which MIC did it give?
The MIC was 16 µg/mL (≈ 33.1 µM).

These compounds were tested on Proteus mirabilis (assay: Antibacterial activity against gram-negative Proteus mirabilis PM385 by CLSI method).
Type: functional
Method in brief: as §2, with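 “Broth microdilution MIC per CLSI in cation-adjusted Mueller Hinton broth, prepared fresh and held at 4 °C. Defibrinated” for “Defibrinated”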

`CCCN1CCC[C@H]1c1cc(O)c2c(c1C(F)(F)F)C[C@H]1C[C@H]3[C@H](N(C)C)C(O)=C(C(N)=O)C(=O)[C@@]3(O)C(O)=C1C2=O` was tested. Which MIC did it give?
The MIC was 8 µg/mL (≈ 13.5 µM).

`CN(C)[C@@H]1C(O)=C(C(N)=O)C(=O)[C@@]2(O)C(O)=C3C(=O)c4c(O)cc([C@@H]5CCCN5)cc4C[C@H]3C[C@@H]12` was tested. Which MIC did it give?
The MIC was 0.25 µg/mL (≈ 0.517 µM).
